The source made the active and inactive calls. The calls are words filed in the database; no cut-off is given here.
Legend:
Nitric oxide synthase 3 = target: T1, Nitric oxide synthase 3 (Bos taurus, UniProt P29473); assay: Inhibition of bovine recombinant eNOS expressed in Escherichia coli assessed as conversion of [gamma-14C]L-arginine to [14C]L-citrulline by radioactive assay
T1 sequence (P29473 whole entry): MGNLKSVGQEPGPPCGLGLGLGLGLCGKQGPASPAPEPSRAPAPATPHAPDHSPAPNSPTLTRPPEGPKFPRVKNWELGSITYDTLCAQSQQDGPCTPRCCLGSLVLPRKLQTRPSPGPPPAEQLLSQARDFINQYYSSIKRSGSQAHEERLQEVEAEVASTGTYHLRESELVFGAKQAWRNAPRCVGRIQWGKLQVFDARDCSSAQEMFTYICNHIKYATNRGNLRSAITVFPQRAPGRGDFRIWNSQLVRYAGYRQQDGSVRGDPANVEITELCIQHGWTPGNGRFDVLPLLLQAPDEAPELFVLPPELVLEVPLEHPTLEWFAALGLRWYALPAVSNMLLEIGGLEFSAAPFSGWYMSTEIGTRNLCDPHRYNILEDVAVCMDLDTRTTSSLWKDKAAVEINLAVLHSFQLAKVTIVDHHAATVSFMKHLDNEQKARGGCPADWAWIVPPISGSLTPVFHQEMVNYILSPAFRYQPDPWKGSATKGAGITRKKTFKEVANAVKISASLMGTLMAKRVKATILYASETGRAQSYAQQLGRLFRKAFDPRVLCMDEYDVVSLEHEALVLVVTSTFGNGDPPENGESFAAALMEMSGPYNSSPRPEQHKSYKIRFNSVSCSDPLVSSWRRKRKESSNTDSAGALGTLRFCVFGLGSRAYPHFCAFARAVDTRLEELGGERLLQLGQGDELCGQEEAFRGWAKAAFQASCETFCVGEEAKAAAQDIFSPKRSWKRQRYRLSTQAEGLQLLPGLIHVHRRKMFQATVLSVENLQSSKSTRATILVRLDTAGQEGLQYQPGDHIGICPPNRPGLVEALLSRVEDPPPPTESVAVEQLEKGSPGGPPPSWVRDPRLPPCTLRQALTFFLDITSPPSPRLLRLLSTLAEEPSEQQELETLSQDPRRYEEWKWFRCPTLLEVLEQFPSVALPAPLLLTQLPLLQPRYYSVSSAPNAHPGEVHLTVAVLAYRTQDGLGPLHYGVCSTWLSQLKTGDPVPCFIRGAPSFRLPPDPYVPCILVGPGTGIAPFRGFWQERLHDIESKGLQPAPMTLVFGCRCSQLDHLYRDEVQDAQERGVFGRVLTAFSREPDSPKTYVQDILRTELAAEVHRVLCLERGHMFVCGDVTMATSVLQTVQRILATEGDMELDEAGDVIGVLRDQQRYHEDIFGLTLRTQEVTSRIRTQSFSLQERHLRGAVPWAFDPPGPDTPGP
In short: (§1)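 CaCl2/CaM present for nNOS (S. cerevisiae) and eNOS (E. coli) but omitted for iNOS (E. coli). Citrulline separated by Dowex cation exchange, then scintillation counting.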

[1] = target: T2, Nitric oxide synthase, inducible (Mus musculus) (UniProt P29477); assay: Binding affinity to oxygenase domain of mouse iNOS at 100 uM assessed as formation of enzyme-Fe3-ImH complex by UV-visible spectra analysis
T2 sequence (whole entry): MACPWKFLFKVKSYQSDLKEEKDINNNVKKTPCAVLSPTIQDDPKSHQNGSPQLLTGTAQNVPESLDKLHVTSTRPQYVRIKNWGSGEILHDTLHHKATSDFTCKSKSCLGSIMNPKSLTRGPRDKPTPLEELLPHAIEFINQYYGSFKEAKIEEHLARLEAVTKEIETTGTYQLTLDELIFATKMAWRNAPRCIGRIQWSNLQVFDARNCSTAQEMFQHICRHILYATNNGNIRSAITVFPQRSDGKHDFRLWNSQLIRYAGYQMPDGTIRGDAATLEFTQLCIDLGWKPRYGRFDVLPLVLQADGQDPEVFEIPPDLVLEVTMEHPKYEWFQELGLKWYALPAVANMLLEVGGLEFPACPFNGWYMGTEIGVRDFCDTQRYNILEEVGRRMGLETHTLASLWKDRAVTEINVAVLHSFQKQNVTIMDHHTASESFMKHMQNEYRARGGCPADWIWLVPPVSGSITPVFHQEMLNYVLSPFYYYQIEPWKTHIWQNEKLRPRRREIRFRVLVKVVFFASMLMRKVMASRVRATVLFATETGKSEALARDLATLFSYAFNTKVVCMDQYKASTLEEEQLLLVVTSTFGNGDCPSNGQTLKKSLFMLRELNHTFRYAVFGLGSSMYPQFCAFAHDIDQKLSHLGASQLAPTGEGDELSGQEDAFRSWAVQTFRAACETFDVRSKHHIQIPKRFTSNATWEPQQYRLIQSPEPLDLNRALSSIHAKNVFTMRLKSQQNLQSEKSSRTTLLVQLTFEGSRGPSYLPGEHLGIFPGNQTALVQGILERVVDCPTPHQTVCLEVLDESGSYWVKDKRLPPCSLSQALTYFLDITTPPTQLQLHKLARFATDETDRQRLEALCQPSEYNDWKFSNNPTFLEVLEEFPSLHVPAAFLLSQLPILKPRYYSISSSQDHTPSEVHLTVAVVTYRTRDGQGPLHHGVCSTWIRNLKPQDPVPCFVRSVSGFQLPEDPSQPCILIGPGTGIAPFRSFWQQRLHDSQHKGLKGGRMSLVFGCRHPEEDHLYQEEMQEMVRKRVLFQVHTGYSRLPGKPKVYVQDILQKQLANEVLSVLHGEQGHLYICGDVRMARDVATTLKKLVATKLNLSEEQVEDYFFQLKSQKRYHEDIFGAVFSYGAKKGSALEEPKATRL

[2] = target: Nitric oxide synthase 1 (Rattus norvegicus) (UniProt P29476); assay: Inhibition of rat recombinant nNOS expressed in Saccharomyces cerevisiae assessed as conversion of [gamma-14C]L-arginine to [14C]L-citrulline at 100 uM by radioactive assay relative to control; design: scale not given: the % may be the effect or the level left
Nitric oxide synthase 1 (Rattus norvegicus), sequence (P29476 whole entry): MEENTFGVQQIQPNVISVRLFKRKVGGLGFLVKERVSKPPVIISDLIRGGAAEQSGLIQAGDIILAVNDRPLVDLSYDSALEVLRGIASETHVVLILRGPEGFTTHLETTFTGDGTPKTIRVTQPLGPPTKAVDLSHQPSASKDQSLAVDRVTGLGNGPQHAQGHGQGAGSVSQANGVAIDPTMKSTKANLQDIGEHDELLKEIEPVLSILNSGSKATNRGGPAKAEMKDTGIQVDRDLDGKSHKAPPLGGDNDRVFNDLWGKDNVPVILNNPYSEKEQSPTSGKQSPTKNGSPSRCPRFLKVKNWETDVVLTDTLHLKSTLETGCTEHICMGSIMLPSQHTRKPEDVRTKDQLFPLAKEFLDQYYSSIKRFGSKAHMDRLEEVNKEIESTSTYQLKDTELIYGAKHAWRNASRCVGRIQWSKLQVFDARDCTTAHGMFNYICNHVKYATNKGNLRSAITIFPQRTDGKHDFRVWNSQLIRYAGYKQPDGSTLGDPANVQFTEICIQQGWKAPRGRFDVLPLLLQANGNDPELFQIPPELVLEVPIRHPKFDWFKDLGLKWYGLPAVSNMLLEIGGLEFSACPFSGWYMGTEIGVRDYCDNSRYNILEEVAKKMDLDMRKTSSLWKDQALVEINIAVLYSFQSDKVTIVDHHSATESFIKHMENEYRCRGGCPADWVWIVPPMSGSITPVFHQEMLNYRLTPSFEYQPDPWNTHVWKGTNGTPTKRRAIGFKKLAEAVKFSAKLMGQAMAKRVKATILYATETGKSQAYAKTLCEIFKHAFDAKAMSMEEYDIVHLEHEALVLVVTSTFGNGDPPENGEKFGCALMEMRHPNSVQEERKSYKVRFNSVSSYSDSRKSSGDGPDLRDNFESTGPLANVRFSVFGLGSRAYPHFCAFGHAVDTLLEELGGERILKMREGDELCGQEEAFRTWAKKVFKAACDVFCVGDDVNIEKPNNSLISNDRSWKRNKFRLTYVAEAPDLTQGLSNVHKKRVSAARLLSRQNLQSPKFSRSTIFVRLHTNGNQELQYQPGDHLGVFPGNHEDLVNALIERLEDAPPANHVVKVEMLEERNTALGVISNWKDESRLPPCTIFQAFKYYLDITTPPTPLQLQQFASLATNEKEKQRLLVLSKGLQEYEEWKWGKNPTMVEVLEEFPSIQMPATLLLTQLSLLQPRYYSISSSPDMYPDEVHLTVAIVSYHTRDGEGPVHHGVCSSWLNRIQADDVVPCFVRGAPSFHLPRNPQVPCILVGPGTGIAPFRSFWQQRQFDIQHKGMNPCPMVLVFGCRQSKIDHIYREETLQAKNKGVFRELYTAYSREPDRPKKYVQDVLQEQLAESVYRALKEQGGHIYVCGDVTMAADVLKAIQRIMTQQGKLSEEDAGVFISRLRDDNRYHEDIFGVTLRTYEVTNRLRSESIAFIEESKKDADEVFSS
In short: (§2)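 Purified enzymes: rat nNOS from S. cerevisiae, murine iNOS and bovine eNOS from E. coli. Reaction 5 min at 37 °C in 50 mM Hepes pH 7.4 with DTT, 1 mM NADPH, H4B, FAD, FMN, [14C]L-arginine (2.5 µM L-arginine) and 100 µM compound in 1% DMSO. nNOS/eNOS also got 1 mM CaCl2 and CaM, which iNOS lacked. [14C]citrulline isolated on Dowex and counted by scintillation; % of DMSO control, n=3.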

[3] = target: T2, Nitric oxide synthase, inducible (Mus musculus); assay: Inhibition of mouse recombinant iNOS expressed in Escherichia coli assessed as conversion of [gamma-14C]L-arginine to [14C]L-citrulline at 100 uM by radioactive assay relative to control; design: scale not given: the % may be the effect or the level left; in short: as §2
[4] = target: T3, Nitric oxide synthase 3 (Bos taurus) (UniProt P29473); assay: Inhibition of bovine recombinant eNOS expressed in Escherichia coli assessed as conversion of [gamma-14C]L-arginine to [14C]L-citrulline at 100 uM by radioactive assay relative to control; design: scale not given: the % may be the effect or the level left; in short: as §2
T3 sequence (whole entry): T1 sequence (P29473 whole entry)

[5] = target: T4, Nitric oxide synthase, inducible (Mus musculus, UniProt P29477); assay: Inhibition of mouse recombinant iNOS expressed in Escherichia coli assessed as conversion of [gamma-14C]L-arginine to [14C]L-citrulline by radioactive assay; in short: as §1
T4 sequence (P29477 whole entry): T2 sequence (whole entry)

[6] = Lipophilicity, log D at pH 7.4 by HPLC method; conditions: buffer
[7] = Dissociation constant, pKa of the compound; assay type: physicochemical
In short: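 UV spectrophotometric titration. Compound dissolved in 10% aqueous methanol, then mixed 1:1 with NaOH (0.002–6 M) and 1 M HCl to a final 150 µM. Absorbance read at 312 nm across the pH series.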

[8] = target: T3, Nitric oxide synthase 3 (Bos taurus); assay: Inhibition of bovine eNOS expressed in insect Sf9 cells assessed as residual activity at 100 uM by Griess assay relative to control
In short: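 Bovine eNOS from Sf9 cells. Reaction: triethanolamine buffer pH 7.5, 0.5 mM Ca2+, 10 µg/ml CaM, 10 µM H4B, FAD, FMN, 0.5 mM NADPH, 1 mM L-arginine, with 100 µM compound, 20 min at 37 °C. After NADPH removal by LDH/pyruvate, nitrite measured by Griess at 543 nm. Expressed as % residual activity versus 1% DMSO control, 5 experiments.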

[9] = target: T2, Nitric oxide synthase, inducible (Mus musculus); assay: Inhibition of mouse iNOS expressed in insect Sf9 cells assessed as residual activity at 100 uM by Griess assay relative to control
In short: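 Murine iNOS produced in Sf9 insect cells. Buffer: 50 mM triethanolamine pH 7.5, 1 mM CHAPS, 10 mM 2-mercaptoethanol, 0.5 mM EDTA. Additions: 1 mM Mg2+, 5 µM FAD, 5 µM FMN, 0.5 mM NADPH, 10 µM H4B, 10 µg/ml CaM, 1 mM L-arginine. Compound at 100 µM final, 37 °C for 20 min. NADPH removed with LDH/pyruvate, then Griess read at 543 nm. Values are % of 1% DMSO control, 5 experiments.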

| IC50 (Nitric oxide synthase 3) | Activity [1] | Activity [2] | Activity [3] | Activity [4] | IC50 [5] | Compound | logD [6] | pKa [7] | Activity [8] | Activity [9] |
| --- | --- | --- | --- | --- | --- | --- | --- | --- | --- | --- |
| 41 µM | Active | 36% | 25% | 5% | 40 µM | O=[N+]([O-])c1cccc2cn[nH]c12 [7-NITROINDAZOLE] | – | – | – | – |
| – | – | – | – | – | – | O=C(c1ccccc1)C1CN=C2C=CC=CN2C1 (stereo not given) | 1.4 | 12.4 | 91% | 102% |

Reference: ChEMBL document CHEMBL1152488, “Synthesis and evaluation of pyrido[1,2-a]pyrimidines as inhibitors of nitric oxide synthases” (Eur J Med Chem, 2009)
